Tests used:
[1] = organism: Rattus norvegicus; assay: The pancreatic uptake of [64Cu]-TETA-Y3-TATE in somatostatin-rich (ID/g) tissues by a co-injection of compound at 1 h
[2] = organism: Rattus norvegicus; assay: The percent block of uptake of [64Cu]-TETA-Y3-TATE in somatostatin-rich tissues by a co-injection of compound; assay type: functional
How it was run: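 In CA20948 tumor-bearing Lewis rats, [⁶⁴Cu]TETA-Y3-TATE (5.4 μCi, 5 ng) was given i.v. by tail vein, either alone or co-injected with 150 μg of unlabeled competing peptide. All groups were killed at 1 h. Tissues were excised, weighed and γ-counted, with decay correction, to give %ID/g.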

Q: For `C[C@H](O)[C@H](NC(=O)[C@H]1CSSC[C@H](NC(=O)[C@H](N)Cc2ccccc2)C(=O)N[C@@H](Cc2ccc(O)cc2)C(=O)N[C@@H](Cc2c[nH]c3ccccc23)C(=O)N[C@@H](CCCCN)C(=O)N[C@H]([C@H](C)O)C(=O)N1)C(=O)O`, which Uptake [1] is on record?
A: 0.15 %ID/g

Q: And the Block [2]?
A: > 90%

— ChEMBL document CHEMBL1132631, “Comparison of four 64Cu-labeled somatostatin analogues in vitro and in a tumor-bearing rat model: evaluation of new derivatives for positron emission tomography imaging and targeted radiotherapy” (J Med Chem, 1999)
